Consider 37 sequences from the array DNA melting data of Ke et al. (doi:10.1101/2024.01.08.574731).

Data set [1] is described as follows: melting temperature; fluorescence melt of hairpins on a sequencing array, two-state fit, raised by 9.35 °C to match UV melts. To be noted: sodium 0.088 M. The method, boiled down:
(§1)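 Melting temperature and folding enthalpy were obtained by bootstrapped two-state fitting. Fits used Cy3 fluorescence of library hairpins with annealed Cy3 and quencher oligos on a sequenced MiSeq flow cell, imaged in 50 mM Na-HEPES pH 8.0, 25 mM NaCl in 2.5 °C steps up to 60 °C and normalised to pre-quench Cy3 and control constructs. Four replicates were combined by inverse-variance weighting, and fitted temperatures were raised by 9.35 °C to match UV melts.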

Data set [2] in a line: folding enthalpy; higher = less favourable; fluorescence melt of hairpins on a sequencing array, two-state fit. To be noted: sodium 0.088 M. The method, boiled down: as §1

GTCGCCGAAAGGCTAGAC ((((((....)))..))): the Tm in data set [1] was 47.1 °C. Besides, the folding enthalpy in data set [2] is -16.8 kcal/mol.

On to GTCCCGGGAAACCAGGAC ((((.((....)).)))), for which the Tm in data set [1] was found to be 46 °C. In addition, the folding enthalpy in data set [2] was -22.7 kcal/mol.

As to GGCTTCGGAAACGGAGTC (.((.((....)).)).), the Tm in data set [1] is 39.9 °C. Moreover, the folding enthalpy in data set [2] was -24.1 kcal/mol.

Regarding GTAGGCGAAAGCCTCTAC ((((((....)))..))), in data set [1], the Tm was determined as 36.4 °C. Also, the folding enthalpy in data set [2] is -8.87 kcal/mol.

In the case of GCACGTTCGAAAGAATGC (((..(((....)))))), in data set [1], the Tm was 29.6 °C. Also, the folding enthalpy in data set [2] is -16.9 kcal/mol.

Consider GTGGGCGAAAGCCGCCAC ((((((....)))..))), for which the Tm in data set [1] was found to be 42.3 °C. For the same sequence, the folding enthalpy in data set [2] was -13.3 kcal/mol.

On to GGGGACGAAAGTCTGCCC ((((((....)))..))), for which, in data set [1], the Tm was 44.1 °C. Also, in data set [2], the folding enthalpy was -14.4 kcal/mol.

GCTCGGCGAAAGCTCAGC (((..((....))..))): the Tm in data set [1] is 44.7 °C. Also, the folding enthalpy in data set [2] is -11.9 kcal/mol.

With GCCATTTCGAAAGAAGGC (((..(((....)))))), the Tm in data set [1] amounted to 33.1 °C. For the same sequence, in data set [2], the folding enthalpy is -25.1 kcal/mol.

On to GAGTTCGGAAACGAATTC ((.((((....)))).)), for which the Tm in data set [1] is 44 °C. In data set [2], the folding enthalpy was -30.8 kcal/mol.

For the sequence GTTGTCGAAAGACCCAAC ((((((....)))..))), the Tm in data set [1] came out at 26.6 °C. In data set [2], the folding enthalpy is -11.1 kcal/mol.

In the case of GGGCAAGGAAACTCGCCC ((((.((....)).)))), the Tm in data set [1] worked out at 50.7 °C. Besides, the folding enthalpy in data set [2] is -31.1 kcal/mol.

Consider GTCCGCGAAAGCGCAGAC ((((((....)))..))), for which, in data set [1], the Tm turned out to be 40.8 °C. Besides, the folding enthalpy in data set [2] is -14.6 kcal/mol.

As to GCACTCGAAAGAGCATGC ((((((....)))..))), in data set [1], the Tm stood at 35.2 °C. Also, the folding enthalpy in data set [2] was -14.4 kcal/mol.

As to GAGTGCGAAAGCATCTC ((((((....))).))), in data set [1], the Tm worked out at 52.1 °C. For the same sequence, the folding enthalpy in data set [2] was -21 kcal/mol.

As for CGTTCGGAAACGACTACG ((((((....)))..))), the Tm in data set [1] amounted to 29 °C. For the same sequence, the folding enthalpy in data set [2] was -12.6 kcal/mol.

Regarding GCGGGGAGCCGC ((((....)))), in data set [1], the Tm was 62.7 °C. Further, the folding enthalpy in data set [2] was -14.4 kcal/mol.

For the sequence GATCTTCCTGAAGATC ((((((....)))))), the Tm in data set [1] is 51.2 °C. Moreover, in data set [2], the folding enthalpy was -39.8 kcal/mol.

For the sequence GCGACAGATCGC ((((....)))), the Tm in data set [1] was 47.9 °C. Besides, the folding enthalpy in data set [2] is -20.7 kcal/mol.

On to GGAATAGGAAACTGTTCC ((((.((....)).)))), for which, in data set [1], the Tm turned out to be 42.9 °C. In data set [2], the folding enthalpy is -33 kcal/mol.

For GCGGGTGGAAACACTCGC (((.(((....))).))), in data set [1], the Tm stood at 60.7 °C. The folding enthalpy in data set [2] was -40.8 kcal/mol.

GGTACAGGAAACTGTATC (.(((((....))))).): the Tm in data set [1] came out at 43.4 °C. For the same sequence, the folding enthalpy in data set [2] was -28.6 kcal/mol.

For GATGAGAAATCATC (((((....))))), the Tm in data set [1] amounted to 39.8 °C. For the same sequence, in data set [2], the folding enthalpy was -20.6 kcal/mol.

Take GCTTTCGAAAGAATAGC ((((((....))).))): the Tm in data set [1] is 38.2 °C. Also, the folding enthalpy in data set [2] was -23.9 kcal/mol.

As to GCATGGCGAAAGCCTGC (((.(((....)))))), the Tm in data set [1] came to 63.8 °C. For the same sequence, the folding enthalpy in data set [2] is -27 kcal/mol.

With GATCTCGGTGGAGATC ((((((....)))))), in data set [1], the Tm was 68.6 °C. The folding enthalpy in data set [2] was -4.26 kcal/mol.

On to GATCGCGTGGGCGATC ((((((....)))))), for which the Tm in data set [1] was found to be 68.2 °C. For the same sequence, in data set [2], the folding enthalpy is -30.8 kcal/mol.

On to GGACTAGGAAACTGGTTC (.((.((....)).)).), for which, in data set [1], the Tm turned out to be 29.8 °C. In addition, in data set [2], the folding enthalpy was -13.1 kcal/mol.

On to GAGGTCGGAAACGGTCTC (((..((....))..))), for which the Tm in data set [1] was determined as 39.6 °C. Further, in data set [2], the folding enthalpy was -23.4 kcal/mol.

Turning to GATCGAATATCGATC ((((((...)))))), in data set [1], the Tm stood at 50.4 °C. Moreover, the folding enthalpy in data set [2] is -33.4 kcal/mol.

For GATCAGGCTCCTGATC ((((((....)))))), the Tm in data set [1] is 52.5 °C. The folding enthalpy in data set [2] was -42.8 kcal/mol.

As to GCTGTCGAAAGACGGAGC ((((((....)))..))), the Tm in data set [1] amounted to 42.9 °C. Besides, the folding enthalpy in data set [2] is -18.1 kcal/mol.

With GCGGCCAGCCGC ((((....)))), the Tm in data set [1] came to 67.3 °C. The folding enthalpy in data set [2] was -20.5 kcal/mol.

Take GATTGGGGAAACCCGATC (((.(((....))).))): the Tm in data set [1] came to 48.8 °C. In addition, the folding enthalpy in data set [2] is -35 kcal/mol.

As to GTGAACGCGAAAGCGCAC (((..(((....)))))), the Tm in data set [1] is 42.3 °C. Besides, the folding enthalpy in data set [2] is -14.8 kcal/mol.

TGGGGGAAACCCCA (((((....))))): in data set [1], the Tm came to 53.5 °C. In addition, the folding enthalpy in data set [2] is -17.2 kcal/mol.

For the sequence GATCGTCGTAACGATC ((((((....)))))), in data set [1], the Tm came to 57.1 °C. For the same sequence, in data set [2], the folding enthalpy was -48.4 kcal/mol.
